# MPTP inh – inhibitors of mitochondrial permeability transition pore. isolated mouse mitochondria, Ca2+ swelling absorbance, 30 min. 360,000 compounds, 1.4% hits. inhibition, % at 10 µM;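 active means inhibition of 50% or more, scaled per plate between neutral and stimulator controls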;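 further: 0% = DMSO wells given calcium and 100% = 1 mM EGTA wells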
# ATG4B inhibitor – inhibitors of human ATG4B cysteine protease; ATG4B cleavage of LC3-PLA2, NBD-HPC fluorescence, 1 h; inhibition, % at 8.33 µM; 340,000 compounds, 0.51% hits; AID 504462; in the data active means inhibition above about 40%
# Target sequence (Q9Y4P1 whole entry, looked up): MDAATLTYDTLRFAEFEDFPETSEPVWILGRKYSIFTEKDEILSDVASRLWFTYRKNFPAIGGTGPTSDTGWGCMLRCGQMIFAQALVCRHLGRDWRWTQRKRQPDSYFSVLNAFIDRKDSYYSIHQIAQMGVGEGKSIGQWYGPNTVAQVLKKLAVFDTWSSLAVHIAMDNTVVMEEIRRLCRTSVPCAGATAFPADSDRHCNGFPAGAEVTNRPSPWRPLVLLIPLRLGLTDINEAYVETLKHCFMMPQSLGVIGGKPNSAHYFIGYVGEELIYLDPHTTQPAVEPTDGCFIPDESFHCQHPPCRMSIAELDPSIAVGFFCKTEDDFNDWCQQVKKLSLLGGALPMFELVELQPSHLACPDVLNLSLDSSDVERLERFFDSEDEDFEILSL
# SKN-1 inh – blocks SKN-1 activity in C. elegans | C. elegans VP596 Pgst-4::GFP/RFP ratio, acrylamide-induced, 24 h | inhibition, % at 21.8 µM | 360,000 compounds, 0.49% hits | AID 624304;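 active means interference check ratio from 0.5 to 1.5 plus GFP to RFP signal ratio inhibition reaching or exceeding a fixed threshold, cut at about 30% in these data, passing the limit was not always enough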
# MT1-MMP act inh – blocks activation of human MT1-MMP | P50281 | HT1080 RFP-PRO-GFP cells, GFP/RFP ratio fluorescence, overnight; percent of plate control window, DMSO zero | GFP/RFP ratio change, % at 20 µM | 360,000 compounds, 0.061% hits;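 active means GFP/RFP ratio change of at least 30% with cell ATP level not reduced by more than half and red fluorescence within 50% of control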
#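 Assay system – RFP-PRO-GFP reporter HT1080 cells · Compound dosing – single dose of 20 µM compound, 1% DMSO final · Incubation – overnight compound exposure at 37 °C · Measure – GFP/RFP fluorescence ratio · Benchmarks – DMSO wells and RFP-L50D-GFP cells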
# MPTP counter – membrane potential counter-screen of mitochondrial pore inhibitors. shares compounds with MPTP inh. isolated mitochondria, Rhodamine 123 fluorescence. inhibition, % at 10 µM. 5,000 compounds, 78% hits; in the data active means inhibition above about 22%;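 further: 0% = DMSO vehicle and 100% = positive control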
# MPTP abs DR – MPTP inhibition, dose response swelling confirmation. AID 651561. 780 compounds, 58% hits. shares compounds with MPTP inh. isolated mitochondria swelling, absorbance. IC50, µM; in the data active means IC50 below about 20 µM
# MPTP counter DR – counter-screen for mitochondrial permeability transition pore inhibitors, dose response; shares compounds with MPTP inh; AID 651564; IC50, µM; isolated mitochondria counterscreen, fluorescence read-out; 780 compounds, 49% hits; in the data active means IC50 below about 80 µM
# The depositor's hits bear a star; i = inactive; . = no result given. Rows were chosen to be rich in hits. Some 2.3% of all compounds tested hit in one or more screens of this group.
SMILES,MPTP inh,ATG4B inhibitor,SKN-1 inh,MT1-MMP act inh,MPTP counter,others
COC(C[C@H]1O[C@H]1[C@H](O)COCc1ccccc1)OC,-1,2,-2,8,.,
CC1(C)CC(=Cc2cc(O)ccc2[N+](=O)[O-])C(=O)c2ccccc21,91*,.,8,7,94*,
CC(N=C1NS(=O)(=O)c2ccccc21)C(=O)NCCCc1ccccc1 (stereo unspecified),2,1,2,2,.,
CCOc1ccc2c(C)nc(NC3=NC(C)(C)C=C(C)N3)nc2c1,59*,-2,31,-19,6,MPTP abs DR=i;MPTP counter DR=7.7*
CCOC(=O)CN1C(=O)S/C(=C/c2ccc(C)o2)C1=O,-1,-2,9,-5,.,
Cn1c(=O)c2c(ncn2CC(=O)OCCCC(=O)c2ccc(Br)cc2)n(C)c1=O,33,-3,6,3,.,
Cc1ccc(OCCNS(=O)(=O)c2ccc(N3CCCC3=O)cc2)cc1,84*,1,7,-3,70*,
NNC(=O)c1cc(C23CC4CC(CC(C4)C2)C3)[nH]n1,0,-1,7,4,.,
Cc1ccc(C(OCC(O)CNC(C)c2ccccc2)c2ccccc2)cc1 (stereo unspecified),80*,-11,6,0,-1,MPTP abs DR=7.1*;MPTP counter DR=23*
O=[N+]([O-])c1cccc(-c2nc(-c3ccccc3)no2)c1,2,-5,8,-2,.,
N#C/C(=C(/O)COc1ccccc1)c1nc2ccccc2s1,84*,-17,-5,-3,81*,
COc1ccc([C@H]2C[C@@H](O)[C@H](n3cc(COC(=O)c4ccccc4)nn3)CN2CC2CCCCC2)cc1,0,.,-12,-2,.,
S=C(Nc1ccc(Oc2ccccc2)cc1)Nc1cccnc1,71*,4,-2,0,86*,
CCC(=O)N1c2ccc(S(=O)(=O)CCC(=O)NC3CCCC3)cc2CC1C (stereo unspecified),0,0,-2,-1,.,
COc1ccc(NS(=O)(=O)c2ccc3c(c2)Cc2ccccc2-3)cn1,84*,-21,7,-5,87*,
CSc1ccc(CN2C(=O)C(F)(F)Oc3c(C(C)=O)cccc32)cc1,74*,.,13,-1,75*,
CC1(C)C2CC=C(/C=N/NC(=O)c3ccccc3O)C1C2 (stereo unspecified),50*,5,10,5,71*,
Cc1cc(C)cc(OCC(=O)N2N=C(C(F)(F)F)CC2(O)C(C)(C)C)c1 (stereo unspecified),57*,-1,-13,0,43*,
Cc1cc(C(=O)Nc2ncn[nH]2)ccc1[N+](=O)[O-],1,-3,18,5,.,
COc1ccc(S(=O)(=O)N(CC(=O)NCc2ccncc2)c2cc(C)cc(C)c2)cc1OC,4,3,4,-5,.,
CCOC(=O)N1CCC(N(C(=O)Nc2ccc(Cl)c(Cl)c2)C(C)CC)CC1 (stereo unspecified),80*,-18,22,3,95*,
O=C1CCC(C(=O)OCC(=O)N2N=C3/C(=C/c4ccccc4)CCCC3C2c2ccccc2)N1 (stereo unspecified),9,0,14,0,.,
Cc1ccc(Nc2n[nH]c(C)c2[N+](=O)[O-])cc1C,8,40,2,3,.,
CCCSc1nnc(NC(=O)c2sc3nc(-c4cccs4)ccc3c2N)s1,76*,9,29,-69,32*,
O=c1c2[nH]c3ccccc3c2ncn1CCC1=CCCCC1,1,-12,-14,9,.,
SMILES,MPTP inh,ATG4B inhibitor,SKN-1 inh,MT1-MMP act inh,MPTP counter,others
CN(C)CCCN(CCCN(C)C)C(=S)Nc1ccc(S(=O)(=O)N2CCOCC2)cc1,-1,-4,5,3,.,
COc1ccccc1CN1CC(C(=O)N(Cc2cnn(C)c2)C(C)C)CCC1=O (stereo unspecified),1,20,4,-2,.,
CCCCNC(=S)Nc1ccc(SC(F)F)cc1,98*,1,0,8,73*,
COC(=O)C1=C(C)N(Cc2ccccc2)C(=O)/C1=C\c1ccco1,2,7,-2,-2,.,
O=C(Nc1ccc(F)c(F)c1)c1cnc(-c2ccccc2)nc1-c1ccccc1,72*,2,-3,-1,-1,MPTP abs DR=>100;MPTP counter DR=7*
O=C(O)CCC(=O)N1N=C(c2ccc(Br)cc2)CC1c1cccs1 (stereo unspecified),81*,-2,11,2,3,MPTP abs DR=>100;MPTP counter DR=>80
CN1CCN(c2ccccc2NC(=O)c2ccc(OCc3ccccc3)cc2)CC1,78*,3,-18,-1,-10,MPTP abs DR=9.4*;MPTP counter DR=>80
Oc1ccc(C[C@@H]2CNCCN2CCc2cc(C(F)(F)F)cc(C(F)(F)F)c2)cc1,94*,-3,-7,-7,-24,MPTP abs DR=4.3*;MPTP counter DR=>80
CC1(C)NC(=O)N(CNc2cc(Cl)ccc2Cl)C1=O,-2,-2,14,-4,.,
Cc1ccc(C(O)c2ncc(-c3ccc(C(F)(F)F)cc3)[nH]2)cc1F (stereo unspecified),7,.,0,2,.,
CN(C)S(=O)(=O)c1ccc(Nc2nc(C3CC3)nc3c2nnn3Cc2ccccc2Cl)cc1,62*,24,6,-9,29*,
Clc1ccc(OCCCN2CCc3ccccc3C2)c(Br)c1,2,5,10,-4,.,
CCCCCc1c(-c2ccccc2OC)ncn1CCc1ccccc1OC,81*,.,-8,13,113*,
CCCC(=O)N1CCC1(C)C(=O)Nc1ccc(C)c(C)c1 (stereo unspecified),-2,.,-4,0,.,
CC(=O)Nc1ccc(NC(=O)C(Cc2ccccc2)NC(=O)C2CCC(C)CC2)cc1 (stereo unspecified),15,-9,-2,14,.,
COc1ccc(C(Nc2ccccn2)c2oc(CO)cc(=O)c2O)cc1 (stereo unspecified),96*,5,-1,6,-11,
CCOC(=O)c1c(-c2cccs2)csc1NC(=O)CC(C)C,57*,-2,12,-6,-1,MPTP abs DR=>100;MPTP counter DR=>80
N#Cc1cc(NC(=O)c2ccc(Cl)cc2)ccc1Sc1ccccc1,73*,.,-8,-3,96*,
COc1cccc(OCC(=O)NNC(=S)Nc2ccc(Cl)cc2Cl)c1,68*,-7,-12,-3,99*,
Cc1ncsc1CCC(=O)N1CCCC(Nc2ccc(C(C)C)cc2)C1 (stereo unspecified),0,30,27,0,.,
CCOC(=O)/C(=N\Nc1ccc(C(C)=O)cc1)c1csc(Nc2ccccc2)n1,64*,-16,9,-37,-9,MPTP abs DR=i;MPTP counter DR=12*
Cc1cc(F)ccc1S(=O)(=O)NCC(c1cccnc1)N1CCc2ccccc21 (stereo unspecified),1,-2,16,-5,.,
Cc1ccc(N/C(N)=N/c2nc(C)cc(N3CCCCC3)n2)c(C)c1,33,5,1,-7,.,

# Screening data as filed in PubChem.
